{
  "source": "paper PMC3144551",
  "about": "(Science signaling, 2011)",
  "key": {"mice [1]": {"tested_on": "mice", "test": "Scratching behavior after injection into the nape of the neck", "format": "in vivo, mouse", "details": "trypsin 200 µg, 50 µl, PAR2^−/− n = 6 vs WT n = 6", "method_in_brief": "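Male mice aged 2 to 3 months (20 to 30 g) were backcrossed to C57BL/6 for at least 10 generations and scored blind to genotype. A scratching bout was continuous hindpaw scratching directed at the injection site. Bouts were counted in 5-min intervals over a 30-min observation period after injection.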"}, "mouse hindpaws": {"tested_on": "mouse hindpaws", "test": "Thermal hyperalgesia, paw withdrawal latency to radiant heat", "format": "in vivo", "details": "trypsin 100 ng, 10 µl, intraplantar; WT n = 7, Mrgpr-clusterΔ^−/− n = 8, PAR2^−/− n = 10"}, "mice [2]": {"tested_on": "mice", "details": "cited from earlier work"}, "human subjects": {"tested_on": "human subjects", "details": "ref [5], cited from earlier work"}, "MrgprC11 [3]": {"biological_target": "T1, MrgprC11 (Mus musculus, UniProt Q8CIP3)", "T1 sequence (Q8CIP3 1-322)": "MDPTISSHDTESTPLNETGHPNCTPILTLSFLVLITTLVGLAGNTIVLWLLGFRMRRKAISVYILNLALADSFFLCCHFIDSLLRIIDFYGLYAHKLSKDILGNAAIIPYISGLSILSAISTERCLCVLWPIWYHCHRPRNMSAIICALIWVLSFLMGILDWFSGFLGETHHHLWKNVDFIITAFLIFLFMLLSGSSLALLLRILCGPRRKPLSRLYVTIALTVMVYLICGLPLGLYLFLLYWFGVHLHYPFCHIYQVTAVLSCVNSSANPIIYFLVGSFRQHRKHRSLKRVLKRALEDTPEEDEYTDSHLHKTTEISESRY", "test": "Calcium imaging of MrgprC11-expressing CHO cells", "format": "cell-based", "details": "for activation of MrgprC11 (calcium response): MrgprC11-expressing CHO cells, concentration not given"}, "human MrgprX2": {"tested_on": "human MrgprX2", "test": "Calcium imaging of MrgprX2-expressing CHO cells", "format": "cell-based", "details": "Ca^2+ imaging, fig. S4", "method_in_brief": "(§1)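 Each receptor was transfected individually into CHO cells. Cells were loaded with fura-2 acetoxymethyl ester for 45 min at 37°C, washed, and imaged at 340- and 380-nm excitation to detect intracellular free Ca2+. There were at least three independent experiments, with at least 100 cells analysed each time.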"}, "human MrgprX1": {"tested_on": "human MrgprX1", "test": "Calcium imaging of MrgprX1-expressing CHO cells", "format": "cell-based", "details": "Ca^2+ imaging, fig. S4", "method_in_brief": "as §1"}, "human MrgprX3": {"tested_on": "human MrgprX3", "test": "Calcium imaging of MrgprX3-expressing CHO cells", "format": "cell-based", "details": "Ca^2+ imaging, fig. S4", "method_in_brief": "as §1"}, "human MrgprX4": {"tested_on": "human MrgprX4", "test": "Calcium imaging of MrgprX4-expressing CHO cells", "format": "cell-based", "details": "Ca^2+ imaging, fig. S4", "method_in_brief": "as §1"}, "MrgprA3": {"tested_on": "MrgprA3", "test": "Calcium imaging of MrgprA3-expressing CHO cells", "format": "cell-based, mouse", "details": "chloroquine 100 µM; n = 155 cells", "method_in_brief": "as §1"}, "[4]": {"tested_on": "WT DRG neurons electroporated with siRNA", "test": "Calcium imaging of WT DRG neurons electroporated with siRNA", "format": "cell-based, mouse", "details": "CQ 1 mM"}, "MrgprC11 [5]": {"biological_target": "T1, MrgprC11", "test": "Calcium imaging of Mrgpr-clusterΔ^−/− DRG neurons electroporated with MrgprC11", "format": "cell-based", "details": "MrgprC11-expressing Mrgpr-clusterΔ^−/− neurons, n = 66; BAM(8–22) 2 µM"}, "DRG neurons": {"tested_on": "DRG neurons", "test": "Whole-cell current-clamp recording of cultured DRG neurons", "format": "cell-based, mouse", "details": "n = 6; perfused with 1 mM SLIGRL or BAM(8–22) for 20 s, pH 7.38, room temperature (~25°C)"}, "MrgprC11 [6]": {"biological_target": "T1, MrgprC11", "details": "ref [8], [11]; cited from earlier work"}},
  "note": "Entries after “also recorded” stand apart in the source; their conditions may differ.",
  "data": [
    {"compound": "trypsin", "values": [
      {"measurement": "trypsin-induced scratching in PAR2^−/− mice", "setting": "mice [1]", "result": "significantly stronger in PAR2^−/− mice; also recorded: scratched significantly more than did wild-type controls"},
      {"measurement": "trypsin-induced thermal hyperalgesia (paw withdrawal latency)", "setting": "mouse hindpaws", "result": "comparable among wild-type, Mrgpr knockout, and PAR2 knockout mice; also recorded: comparable among the three groups"},
      {"measurement": "scratching response to trypsin in mice", "setting": "mice [2]; injection into nape of neck, ref [4]", "result": "induces a scratching response"},
      {"measurement": "scratching behavior in mice", "setting": "mice [2]; intradermal injection, ref [3], [4]", "result": "elicit scratching behavior in mice"},
      {"measurement": "itch in humans", "setting": "human subjects; skin application, [6]", "result": "induces itch in humans"}
    ]},
    {"compound": "LRGILS-NH2", "values": [
      {"measurement": "activation of MrgprC11 (calcium response)", "setting": "MrgprC11 [3]", "result": "None of these derivatives induced significant calcium responses in cells"}
    ]},
    {"compound": "SLIGKV", "values": [
      {"measurement": "calcium response, MrgprX2-expressing CHO cells", "setting": "human MrgprX2", "result": "exhibited a response"},
      {"measurement": "calcium response, MrgprX1-expressing CHO cells", "setting": "human MrgprX1", "result": "insensitive to the peptide"},
      {"measurement": "calcium response, MrgprX3-expressing CHO cells", "setting": "human MrgprX3", "result": "insensitive to the peptide"},
      {"measurement": "calcium response, MrgprX4-expressing CHO cells", "setting": "human MrgprX4", "result": "insensitive to the peptide"},
      {"measurement": "itch in human subjects", "setting": "human subjects; intracutaneous injection, low millimolar range", "result": "provokes itch in human subjects"}
    ]},
    {"compound": "CCN(CC)CCCC(C)Nc1ccnc2cc(Cl)ccc12", "note": "(stereo not shown) [chloroquine]", "values": [
      {"measurement": "calcium response, MrgprA3-expressing CHO cells", "setting": "MrgprA3", "result": "could be activated by chloroquine; also recorded: responded"},
      {"measurement": "chloroquine sensitivity", "setting": "[4]; WT DRG neurons + MrgprA3 siRNA", "result": "abolished the chloroquine response"},
      {"measurement": "chloroquine sensitivity", "setting": "[4]; WT DRG neurons + MrgprA3 siRNA, listed as CQ", "result": "completely abolished CQ sensitivity"},
      {"measurement": "chloroquine sensitivity", "setting": "[4]; WT DRG neurons + MrgprC11 siRNA, n = 7 CQ-sensitive neurons", "result": "still sensitive"}
    ]},
    {"compound": "SLIGRL [SLIGRL without amidation (−NH2)]", "values": [
      {"measurement": "activation of MrgprC11 (calcium response)", "setting": "MrgprC11 [3]", "result": "None of these derivatives induced significant calcium responses in cells"}
    ]},
    {"compound": "bovine adrenal medulla peptide [BAM(8–22)]", "values": [
      {"measurement": "calcium response, MrgprC11-expressing CHO cells", "setting": "MrgprC11 [3]; BAM(8–22) 2 µM, n = 150 cells", "result": "responded"},
      {"measurement": "increase in [Ca^2+]i", "setting": "MrgprC11 [5]", "result": "showed increased [Ca^2+]i"},
      {"measurement": "action potentials evoked in SLIGRL-sensitive WT DRG neurons", "setting": "DRG neurons", "result": "All of them also generated action potentials"},
      {"measurement": "agonism at MrgprC11", "setting": "MrgprC11 [6]", "result": "specific agonist for MrgprC11"},
      {"measurement": "evoked scratching in Mrgpr-clusterΔ^−/− mice", "setting": "mice [2]; Mrgpr-clusterΔ^−/− mice, ref [8]", "result": "reduced"},
      {"measurement": "Mrgpr-dependent scratching response", "setting": "mice [2]; ref [8]", "result": "induces an Mrgpr-dependent scratching response"}
    ]}
  ]
}
